Measurements from ChEMBL document CHEMBL1136453, “New classes of antibacterial oxazolidinones with C-5, methylene O-linked heterocyclic side chains” (2003).
≈ marks a conversion by molar mass, not a printed value.

Assays:
Staphylococcus aureus [1] = assay: In vitro minimum inhibitory concentration against Staphylococcus aureus MRQR; assay type: functional
Streptococcus pyogenes = assay: In vitro minimum inhibitory concentration against Streptococcus pyogenes penicillin sensitive; assay type: functional
Summary of the method: (§1)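 Agar dilution per NCCLS protocol with doubling dilutions from 128 to 0.008 mg/L, incubated at 37 °C. Strains came from an in-house culture collection. MIC reported in mg/L.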

Staphylococcus aureus [2] = assay: In vitro minimum inhibitory concentration against Staphylococcus aureus Oxford; assay type: functional; details: Staphylococcus aureus; read-out: MIC
Enterococcus faecalis = assay: In vitro minimum inhibitory concentration against Enterococcus faecalis; assay type: functional; summary of the method: as §1
[3] = In vivo antibacterial activity against Staphylococcus aureus after intravenous administration (5 mg/kg) in mice using (MTT) mouse thigh test
Staphylococcus aureus [4] = assay: In vivo antibacterial activity against Staphylococcus aureus after intravenous administration (10 mg/kg) in mice using (MTT) mouse thigh test
Staphylococcus aureus [5] = assay: In vitro minimum inhibitory concentration against coagulase negative Staphylococcus aureus methicillin resistant (CNSMR); assay type: functional

| Structure (SMILES) | MIC (Staphylococcus aureus [1]) | MIC (Streptococcus pyogenes) | MIC (Staphylococcus aureus [2]) | MIC (Enterococcus faecalis) | Activity [3] | Activity (Staphylococcus aureus [4]) | MIC (Staphylococcus aureus [5]) |
| --- | --- | --- | --- | --- | --- | --- | --- |
| O=C1O[C@@H](COc2ccccc2)CN1c1ccc(C2=CCOCC2)c(F)c1 | > 128 µg/mL | > 128 µg/mL | > 128 µg/mL | > 128 µg/mL |  |  |  |
| Cc1cccc(OC[C@H]2CN(c3ccc(C4=CCOCC4)c(F)c3)C(=O)O2)n1 | > 128 µg/mL | > 128 µg/mL | > 128 µg/mL | > 128 µg/mL |  |  |  |
| O=C1O[C@@H](COc2cnccn2)CN1c1ccc(C2=CCOCC2)c(F)c1 | 1 µg/mL (≈ 2.69 µM) | 1 µg/mL (≈ 2.69 µM) | 1 µg/mL (≈ 2.69 µM) | 2 µg/mL (≈ 5.39 µM) | 0.22 | 0.35 | 1 µg/mL (≈ 2.69 µM) |
| O=C1O[C@@H](COc2ccon2)CN1c1ccc(C2=CCN(CCO)CC2)c(F)c1 | 8 µg/mL (≈ 19.8 µM) | 2 µg/mL (≈ 4.96 µM) | 4 µg/mL (≈ 9.92 µM) | 8 µg/mL (≈ 19.8 µM) |  |  | 4 µg/mL (≈ 9.92 µM) |
| O=C1O[C@@H](COc2cccnc2)CN1c1ccc(C2=CCOCC2)c(F)c1 | 4 µg/mL (≈ 10.8 µM) | 8 µg/mL (≈ 21.6 µM) | 4 µg/mL (≈ 10.8 µM) | 8 µg/mL (≈ 21.6 µM) |  |  | 4 µg/mL (≈ 10.8 µM) |
| Cc1cc(OC[C@H]2CN(c3cc(F)c(C4=CCN(C(=O)[C@@H](O)CO)CC4)c(F)c3)C(=O)O2)on1 | 2 µg/mL (≈ 4.17 µM) | 2 µg/mL (≈ 4.17 µM) | 1 µg/mL (≈ 2.09 µM) | 2 µg/mL (≈ 4.17 µM) |  |  | 1 µg/mL (≈ 2.09 µM) |
| N#Cc1ccc(OC[C@H]2CN(c3ccc(C4=CCOCC4)c(F)c3)C(=O)O2)nc1 | > 128 µg/mL | > 128 µg/mL | > 128 µg/mL | > 128 µg/mL |  |  |  |
| O=C1O[C@@H](COc2ccon2)CN1c1ccc(C2=CCN(C(=S)CO)CC2)c(F)c1 | 0.5 µg/mL (≈ 1.15 µM) | 0.25 µg/mL (≈ 0.577 µM) | 0.25 µg/mL (≈ 0.577 µM) | 0.5 µg/mL (≈ 1.15 µM) | -0.01 | 0.07 | 0.25 µg/mL (≈ 0.577 µM) |
| O=C(CO)N1CC=C(c2c(F)cc(N3C[C@H](COc4cnsn4)OC3=O)cc2F)CC1 | 0.25 µg/mL (≈ 0.553 µM) | 0.25 µg/mL (≈ 0.553 µM) | 0.13 µg/mL (≈ 0.287 µM) | 0.5 µg/mL (≈ 1.11 µM) | 1.05 | 1.72 | 0.25 µg/mL (≈ 0.553 µM) |
| O=C(CO)N1CC=C(c2ccc(N3C[C@H](COc4ccon4)OC3=O)cc2F)CC1 | 0.5 µg/mL (≈ 1.2 µM) | 0.5 µg/mL (≈ 1.2 µM) | 0.25 µg/mL (≈ 0.599 µM) | 1 µg/mL (≈ 2.4 µM) | 0.71 | 1.2 | 0.5 µg/mL (≈ 1.2 µM) |
| O=C([C@@H](O)CO)N1CC=C(c2c(F)cc(N3C[C@H](COc4ccon4)OC3=O)cc2F)CC1 [POSIZOLID] | 0.5 µg/mL (≈ 1.07 µM) | 0.25 µg/mL (≈ 0.537 µM) | 0.25 µg/mL (≈ 0.537 µM) | 0.5 µg/mL (≈ 1.07 µM) | 0.7 | 0.98 | 0.5 µg/mL (≈ 1.07 µM) |
| O=C1O[C@@H](COc2cccc[n+]2[O-])CN1c1ccc(C2=CCOCC2)c(F)c1 | > 128 µg/mL | > 128 µg/mL | > 128 µg/mL | > 128 µg/mL |  |  |  |
| O=C([C@H](O)CO)N1CC=C(c2c(F)cc(N3C[C@H](COc4ccon4)OC3=O)cc2F)CC1 | 0.25 µg/mL (≈ 0.537 µM) | 0.25 µg/mL (≈ 0.537 µM) | 0.25 µg/mL (≈ 0.537 µM) | 0.5 µg/mL (≈ 1.07 µM) |  | 0.55 | 0.5 µg/mL (≈ 1.07 µM) |
| Cc1cccnc1OC[C@H]1CN(c2ccc(C3=CCOCC3)c(F)c2)C(=O)O1 | 16 µg/mL (≈ 41.6 µM) | 8 µg/mL (≈ 20.8 µM) | 8 µg/mL (≈ 20.8 µM) | 32 µg/mL (≈ 83.2 µM) |  |  | 16 µg/mL (≈ 41.6 µM) |
| CC(=O)NC[C@H]1CN(c2ccc(C3=CCOCC3)c(F)c2)C(=O)O1 | 0.25 µg/mL (≈ 0.748 µM) | 0.13 µg/mL (≈ 0.389 µM) | 0.13 µg/mL (≈ 0.389 µM) | 0.13 µg/mL (≈ 0.389 µM) | 0.6 | 1.34 | 0.13 µg/mL (≈ 0.389 µM) |
| Cc1ccnc(OC[C@H]2CN(c3ccc(C4=CCOCC4)c(F)c3)C(=O)O2)c1 | 2 µg/mL (≈ 5.2 µM) | 4 µg/mL (≈ 10.4 µM) | 2 µg/mL (≈ 5.2 µM) | 4 µg/mL (≈ 10.4 µM) |  |  | 2 µg/mL (≈ 5.2 µM) |
| Cc1no[n+]([O-])c1OC[C@H]1CN(c2ccc(C3=CCOCC3)c(F)c2)C(=O)O1 | 2 µg/mL (≈ 5.11 µM) | 4 µg/mL (≈ 10.2 µM) | 1 µg/mL (≈ 2.56 µM) | 2 µg/mL (≈ 5.11 µM) | 0.03 | 0.2 | 2 µg/mL (≈ 5.11 µM) |
| O=C1O[C@@H](COc2ncccn2)CN1c1ccc(C2=CCOCC2)c(F)c1 | 16 µg/mL (≈ 43.1 µM) | 32 µg/mL (≈ 86.2 µM) | 16 µg/mL (≈ 43.1 µM) | 64 µg/mL (≈ 172 µM) |  |  | 16 µg/mL (≈ 43.1 µM) |
| CC(=O)N1CC=C(c2ccc(N3C[C@H](COc4ccon4)OC3=O)cc2F)CC1 | 0.5 µg/mL (≈ 1.25 µM) | 1 µg/mL (≈ 2.49 µM) | 0.5 µg/mL (≈ 1.25 µM) | 1 µg/mL (≈ 2.49 µM) | 0.17 | 0.81 | 0.5 µg/mL (≈ 1.25 µM) |
| CS(=O)(=O)c1ccc(N2C[C@H](COc3nccs3)OC2=O)cc1F | 16 µg/mL (≈ 43 µM) | 16 µg/mL (≈ 43 µM) | 16 µg/mL (≈ 43 µM) | 32 µg/mL (≈ 85.9 µM) |  |  | 32 µg/mL (≈ 85.9 µM) |
